Activity calls are given as the source filed them. No cut-off for these calls is given here.
Tests used:
[1] = system: Staphylococcus aureus; assay: Bactericidal activity against methicillin resistant Staphylococcus aureus ATCC BAA 1556 assessed as inhibition of bacterial growth at MIC to 4 times of MIC by Time kill assay; type: functional, organism-based; settings: time 4.0 hrs, TDE = time-dependent effect
How it was run: (§1)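 Aliquots taken every 30 min for 4 h and plated on agar for viable colony counts. Two independent experiments in triplicate.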

[2] = system: Staphylococcus aureus; assay: Antibacterial activity against methicillin resistant Staphylococcus aureus ATCC BAA 1556 assessed as fold increase in MIC incubated for 24 hrs in presence of K+ ions by CLSI based broth microdilution method; type: functional
How it was run: (§2)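 CLSI broth microdilution. Overnight cultures diluted in cation-adjusted Mueller Hinton broth to 10^6 CFU/mL, mixed 1:1 with 2-fold serial peptide dilutions, 24 h at 37 °C. […] MIC is the lowest concentration inhibiting growth. Three independent assays in triplicate.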

[3] = system: Cell membrane; assay: Disruption of cell membrane in methicillin resistant Staphylococcus aureus ATCC BAA 1556 assessed as increase in PI fluorescence intensity measured after 1 hrs by PI staining based flow cytometric analysis; type: subcellular
How it was run: (§3)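 Mid-log cells grown in Mueller Hinton broth, washed in 10 mM Tris pH 7.4, 10^7 CFU/mL, treated at MIC and 4× MIC for 1 h. Pelleted, washed, PI-stained for 15 min at 37 °C in the dark, then counted by flow cytometry for % PI-positive cells. PBS-treated cells as negative control, 10% Triton X-100 as positive control. Run in triplicate; two-tailed unpaired t-test.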

[4] = system: Staphylococcus aureus; assay: Antibacterial activity against methicillin resistant Staphylococcus aureus ATCC BAA 1556 assessed as fold increase in MIC incubated for 24 hrs in presence of NH4+ ions by CLSI based broth microdilution method; type: functional; how it was run: as §2
[5] = system: Staphylococcus aureus; assay: Bactericidal activity against methicillin resistant Staphylococcus aureus ATCC BAA 1556 assessed as inhibition of bacterial growth at MIC incubated for 4 hrs by Time kill assay; type: functional; how it was run: as §1
[6] = system: Escherichia coli; assay: Bactericidal activity against […] Escherichia coli ATCC BAA 2452 assessed as inhibition of bacterial growth at MIC to 4 times of MIC by Time kill assay; type: functional, organism-based; settings: time 4.0 hrs, TDE = time-dependent effect; how it was run: as §1
[7] = system: Escherichia coli; assay: Antibacterial activity against Escherichia coli ATCC 25922 assessed as fold increase in MIC incubated for 24 hrs in presence of Mg2+ ions by CLSI based broth microdilution method; type: functional
How it was run: (§4)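 E. coli MICs by CLSI broth microdilution in cation-adjusted Mueller Hinton broth. […] Inoculum was 10^6 CFU/mL with 2-fold serial peptide dilutions, incubated 24 h at 37 °C. MIC is the lowest concentration inhibiting growth. Three independent assays, each in triplicate.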

[8] = system: HEK293; assay: Antiproliferative activity human HEK293 cells assessed as reduction in cell viability at 250 ug/ml incubated for 24 hrs by MTS assay; type: functional; settings: dose 250 µg/ml
How it was run: (§5)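 Cells seeded at 10,000 per well 24 h before treatment. Media: MRC-5 and HEK293 in DMEM with 10% FBS; HepaRG in William's E with GlutaMAX; HEKa in Dermal Cell Basal medium plus keratinocyte growth kit. Peptide at 10–250 μg/mL in triplicate for 24 h, 37 °C, 5% CO2. MTS added for 2 h, then A490 read. Survival is blank-corrected OD as % of untreated control.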

[9] = system: HEK293; assay: Antiproliferative activity human HEK293 cells assessed as reduction in cell viability at 50 ug/ml incubated for 24 hrs by MTS assay; type: functional; settings: dose 50 µg/ml; how it was run: as §5
[10] = system: Cell membrane; assay: Disruption of cell membrane in Escherichia coli ATCC BAA-2452 assessed as cell membrane perturbation at 4 times of MIC measured after 1 hrs by PI and DAPI double staining based fluorescence microscopic analysis
How it was run: (§6)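 Mid-log E. coli ATCC BAA-2452 was washed three times in PBS (10 mM, pH 7.3). Cells at 10^7 CFU/mL were exposed to agent at MIC or 4× MIC for 1 h, then pelleted at 3000g and washed. Staining was PI for 15 min, then DAPI for 15 min, both at 37 °C in the dark. Untreated cells were processed alike. Imaged by fluorescence microscopy with 60× oil objective.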

[11] = system: Escherichia coli; assay: Antibacterial activity against Escherichia coli ATCC 25922 assessed as fold increase in MIC incubated for 24 hrs in presence of K+ ions by CLSI based broth microdilution method; type: functional; how it was run: as §4
[12] = system: Escherichia coli; assay: Antibacterial activity against Escherichia coli ATCC 25922 assessed as fold increase in MIC incubated for 24 hrs in presence of NH4+ ions by CLSI based broth microdilution method; type: functional; how it was run: as §4
[13] = system: Cell membrane; assay: Induction of membrane disruption in bacterial inner membrane mimic DOPC/DOPG (7:3) large unilamellar vesicles assessed as induction of dye leakage measured upto 100 mins by calcein dye based analysis; type: subcellular; settings: dose 5-50 µg/ml
How it was run: (§7)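 LUVs loaded with calcein: DOPC/DOPG 7:3 w/w (bacterial mimic) or DOPC/cholesterol 10:1 w/w (mammalian mimic). Mixed 1:1 by volume with peptide at 5, 10, 20, 30 or 50 μg/mL. Fluorescence (ex 490/em 520 nm) read every 10 min for 100 min. Leakage expressed relative to 10% Triton X-100 lysis (100%), after subtracting liposome background. Triplicate.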

[14] = system: Cell membrane; assay: Disruption of cell membrane in methicillin resistant Staphylococcus aureus ATCC BAA 1556 assessed as increase in PI fluorescence intensity at 4 times of MIC measured after 1 hrs by PI staining based flow cytometric analysis; how it was run: as §3
[15] = system: Cell membrane; assay: Disruption of cell membrane in Escherichia coli ATCC BAA-2452 assessed as cell membrane perturbation measured after 1 hrs by PI and DAPI double staining based fluorescence microscopic analysis; type: subcellular; how it was run: as §6
[16] = system: MRC5; assay: Antiproliferative activity human MRC5 cells assessed as reduction in cell viability at 250 ug/ml incubated for 24 hrs by MTS assay; type: functional; settings: dose 250 µg/ml; how it was run: as §5
[17] = system: Cell membrane; assay: Induction of membrane disruption in bacterial inner membrane mimic DOPC/DOPG (7:3) large unilamellar vesicles assessed as induction of dye leakage at 50 ug/ml measured after 100 mins by calcein dye based analysis; type: subcellular; settings: dose 50.0 µg/ml; how it was run: as §7
[18] = system: Cell membrane; assay: Induction of membrane disruption in bacterial inner membrane mimic DOPC/DOPG (7:3) large unilamellar vesicles assessed as induction of dye leakage at 5 ug/ml measured after 100 mins by calcein dye based analysis; type: subcellular; settings: dose 5.0 µg/ml; how it was run: as §7
[19] = system: Cell membrane; assay: Disruption of cell membrane in methicillin resistant Staphylococcus aureus ATCC BAA 1556 assessed as cell membrane perturbation at 4 times of MIC measured after 1 hrs by DAPI and PI double staining based fluorescence microscopic analysis
How it was run: (§8)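 Mid-log cells washed in PBS (10 mM, pH 7.3), 10^7 CFU/mL, treated at MIC and 4× MIC for 1 h. Pelleted and washed, then stained with PI for 15 min at 37 °C in the dark, then DAPI for 15 min at 37 °C in the dark. Untreated controls. Imaged by fluorescence microscopy, 60× oil objective.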

[20] = system: Cell membrane; assay: Disruption of cell membrane in methicillin resistant Staphylococcus aureus ATCC BAA 1556 assessed as cell membrane perturbation measured after 1 hrs by DAPI and PI double staining based fluorescence microscopic analysis; type: subcellular; how it was run: as §8
[21] = system: Escherichia coli; assay: Antibacterial activity against Escherichia coli ATCC 25922 assessed as fold increase in MIC incubated for 24 hrs in presence of Na+ ions by CLSI based broth microdilution method; type: functional; how it was run: as §4

Substance | inhibition [1] | fold change (FC) [2] | Activity [3] | fold change (FC) [4] | inhibition (INH) [5] | inhibition [6] | fold change (FC) [7] | Activity [8] | Activity [9] | Activity [10] | fold change (FC) [11] | fold change (FC) [12] | Activity [13] | Activity [14] | Activity [15] | Activity [16] | Activity [17] | Activity [18] | Activity [19] | Activity [20] | other results
H-RWLRRWLRWWRR-NH2 | Tde | 2 | Dose-Dependent Effect | 2 | 75% | Tde | 2 | <30% | <60% | Active | 2 | 2 | Dose-Dependent Effect | 75% | Dose-Dependent Effect | <30% | 80% | 30% | Active | Dose-Dependent Effect | fold change (FC) [21]: 2
H-KWLKKWLKWWKK-NH2 | Tde | 2 | Dose-Dependent Effect | 2 | 75% | Tde | 2 | >60% | >75% | Active | 2 | 2 | Dose-Dependent Effect | 75% | Dose-Dependent Effect | >60% | 80% | 30% | Active | Dose-Dependent Effect | fold change (FC) [21]: 2

Reference: ChEMBL document CHEMBL5316289, “Structure-Based Rational Design of Small α-Helical Peptides with Broad-Spectrum Activity against Multidrug-Resistant Pathogens” (J Med Chem, 2023)
